Screening results (PubChem BioAssay)
Rows were chosen to be rich in hits. Some 1% of all compounds tested hit in one or more screens of this group.
PDI turbidity: inhibitors of human PDI, primary screen, biochemical, turbidity, single point, plate reader | inhibition, % at 10 µM | hit rate 0.052% among 350,000 | Protein disulfide-isomerase (Homo sapiens), P07237 | PDI insulin aggregation turbidity, A650, 90 min;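 active means mean inhibition across replicates of 30% or more, whatever share of single replicates reach that level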
IMP-1 inhibitor: IMP-1 metallo-beta-lactamase inhibitors, primary screen, biochemical, epi-absorbance readout, Pseudomonas aeruginosa enzyme; inhibition, % at 5.6 µM; AID 1556, 2009; purified IMP-1, nitrocefin hydrolysis, epi-absorbance fluorescence; hit rate 0.45% among 290,000; metallo-beta-lactamase IMP-1 (Pseudomonas aeruginosa);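 active means inhibition above the mean plus 3 SD of all compounds in the same screening run, cut at about 4.5% in these data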
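System: Purified IMP-1 | Read-out basis: Percent enzyme inhibition | Controls: IMP-1 with DMSO as 0%, enzyme-free DMSO as 100% | Replicates: One well per compound | Doses: 5.6 µM nominal single concentration | Detection: Epi-absorbance fluorescence, 480 nm excitation, 530 nm emission | Incubation: 25 °C, 15 min preincubation, 25 min reaction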
ERp5 inh: inhibitors of ERp5-driven insulin aggregation, primary screen, biochemical, turbidity, absorbance 650 nm, single point; Protein disulfide-isomerase A6 (Homo sapiens), Q15084; 90 min; inhibition, % at 9.99 µM; hit rate 0.05% among 350,000; AID 651711, 2012;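 active means mean replicate inhibition above about 25%, with every replicate also reaching it, limit read from the data, passing the limit was not always enough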
Target sequence (Q15084 whole entry, looked up): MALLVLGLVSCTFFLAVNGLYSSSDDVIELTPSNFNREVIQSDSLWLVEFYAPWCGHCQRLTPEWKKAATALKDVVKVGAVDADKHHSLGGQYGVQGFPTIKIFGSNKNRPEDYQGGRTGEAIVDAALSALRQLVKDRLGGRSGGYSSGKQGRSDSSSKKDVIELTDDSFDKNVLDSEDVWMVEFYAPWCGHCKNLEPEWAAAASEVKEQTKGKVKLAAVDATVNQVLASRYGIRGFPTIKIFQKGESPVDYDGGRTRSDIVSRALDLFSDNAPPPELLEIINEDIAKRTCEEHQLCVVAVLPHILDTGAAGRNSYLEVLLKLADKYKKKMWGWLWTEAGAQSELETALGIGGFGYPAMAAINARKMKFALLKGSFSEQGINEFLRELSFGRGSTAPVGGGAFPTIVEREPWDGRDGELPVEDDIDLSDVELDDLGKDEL
PvdQ inh: P. aeruginosa PvdQ acylase inhibitors, primary screen, biochemical, fluorescence, plate reader and imaging, single point. PvdQ acylase [Pseudomonas aeruginosa LESB58]. purified PvdQ acylase. inhibition, % at 10 µM. hit rate 0.063% among 340,000; in the data active means inhibition above about 30%, passing the limit was not always enough
VIM-2 inhibitor: VIM-2 metallo-beta-lactamase inhibitors, primary screen, biochemical, epi-absorbance readout, Pseudomonas aeruginosa enzyme; inhibition, % at 5.6 µM; purified VIM-2, nitrocefin hydrolysis, epi-absorbance fluorescence; hit rate 0.89% among 290,000;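 active means inhibition above the mean of all tested compounds plus 3 SD, cutoff set per screening run, cut at about 7.5% in these data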;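 further: red hydrolysis product quenches plate fluorescence so inhibitors raise well fluorescence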
PglD inh: C. jejuni PglD acetyltransferase inhibitors, primary screen, biochemical, DTNB colorimetric, single point. inhibition, % at 12.5 µM. purified PglD enzyme, DTNB colorimetric CoA detection. UDP-N-acetylbacillosamine N-acetyltransferase PglD (Campylobacter jejuni). hit rate 0.098% among 360,000; in the data active means inhibition above about 16%, passing the limit was not always enough
A number is an active result; – = inactive; · = not tested or not shown.

SMILES | PDI turbidity | IMP-1 inhibitor | ERp5 inh | PvdQ inh | VIM-2 inhibitor | PglD inh
C[C@H](CO)N1C[C@H](C)[C@H](CN(C)C)Oc2cc(Br)ccc2S1(=O)=O | · | · | – | · | · | –
COC(=O)c1ccc(OC(=O)c2cccs2)cc1 | – | – | – | 55 | – | ·
Cc1ccc(S(=O)(=O)N[C@H]2CC[C@@H](CC(=O)NCCN3CCCCC3)O[C@H]2CO)cc1 | · | · | – | · | · | –
CCOC(=O)c1c(-c2ccccc2)csc1NC(=O)c1cccc(N2C(=O)CCC2=O)c1 | – | – | · | – | – | –
COc1cc(/C=C2/C(=O)NN(c3ccc(F)cc3)C2=O)cc(Cl)c1O | – | – | – | – | – | –
CC1(C)Cc2c(sc(NC(=O)C(=O)NCCCN3CCOCC3)c2C(N)=O)CO1 | – | – | · | – | – | –
CC(C)NC(=O)c1nn2c(C(F)(F)F)cc(-c3ccco3)nc2c1Cl | – | – | – | – | – | –
CO[C@H]1CN(C)C(=O)c2ccc(NC(C)=O)cc2OC[C@@H](C)NC[C@@H]1C | · | · | – | · | · | –
COc1cccc(/C=N/NC(=S)Nc2cccc(C(=O)O)c2)c1 | – | – | – | – | 9.1 | ·
C[C@H]1CN([C@@H](C)CO)C(=O)c2cc(-c3cccnc3)cnc2O[C@H]1CN(C)C(=O)c1cccc(F)c1 | · | · | – | · | · | –
CO[C@@H]1CN(C)C(=O)c2ccc(NC(=O)C3CC3)cc2OC[C@@H](C)N(CC2CC2)C[C@H]1C | · | · | – | · | · | –
Cc1noc(C)c1NC(=O)Nc1cccc2c1O[C@H](CN(C)S(=O)(=O)c1ccc(Cl)cc1)[C@@H](C)CN([C@H](C)CO)C2=O | · | · | 26 | · | · | –
Cc1ccc2nc(-c3ccc(NS(=O)(=O)c4ccc(F)cc4)cc3)sc2c1 | – | – | · | 30 | – | –
COc1ccc(C[C@H]2CN3C(=NC[C@@H]3Cc3ccc(O)cc3)N2C[C@H](C)NC(=O)CCC2CCCCC2)cc1 | – | · | – | – | · | –
CCOC(=O)c1c(NC(=O)c2cccc(N3C(=O)CCC3=O)c2)sc2c1CCN(CC)C2 | – | – | – | – | 7.9 | –
O=C(C[C@@H]1CC[C@H]2[C@@H](COC[C@H](O)CN2C(=O)c2ccccc2)O1)Nc1ccccc1 | · | · | · | · | · | –
C[C@H]1CN([C@@H](C)CO)C(=O)c2cc(C#CC3CC3)cnc2O[C@H]1CN(C)S(=O)(=O)c1cccc(F)c1 | · | · | – | · | · | –
O=C1C2C3C=CC(C3)C2C(=O)N1Nc1ccc([N+](=O)[O-])cc1[N+](=O)[O-] (stereo unspecified) | – | – | – | – | – | –
Cc1cc(C)cc(Oc2nc(C(F)(F)F)nc3ccccc23)c1 | – | – | · | – | – | ·
COc1ccc(OC)c2c(C)c(C)[nH]c12 | – | – | – | – | 8.2 | –
C[C@@H]1CN([C@H](C)CO)C(=O)c2cccc(NC(=O)c3ccc(-c4nccs4)cc3)c2O[C@@H]1CN(C)C | · | · | – | · | · | –
O=C(C[C@@H]1C=C[C@H](NC(=O)c2ccc(F)cc2)[C@@H](CO)O1)NCCc1ccncc1 | · | · | – | · | · | –
Cn1c(C(=O)NCCN2CCOCC2)cc2c(=O)n3ccccc3nc21 | – | – | – | – | 8.3 | –
CCN(CC)CCCNc1nc2ccccc2c2[nH]c3ccc(OC)cc3c12 | 60 | · | – | – | · | ·
CCOC(=O)N1CCN(c2c(-c3ccc(C(C)C)cc3)c(=O)c2=O)CC1 | – | 5.3 | · | – | – | –
SMILES | PDI turbidity | IMP-1 inhibitor | ERp5 inh | PvdQ inh | VIM-2 inhibitor | PglD inh
CO[C@H]1CN(C)C(=O)c2ccc(NC(=O)C3CC3)cc2OC[C@@H](C)N(C(=O)c2cccnc2)C[C@@H]1C | · | · | – | · | · | –
CCCN1CCN(CCCNC(=O)CCNC(=O)Cn2ccc3ccccc3c2=O)CC1 | – | 5.4 | · | – | – | –
Cc1noc(C)c1NC(=O)N(C)C[C@H]1Oc2c(NS(=O)(=O)c3ccc(Cl)cc3)cccc2C(=O)N([C@@H](C)CO)C[C@@H]1C | · | · | 25 | · | · | –
CC(=O)c1ccc(OCc2cc(C(=O)N3CCCCC3c3cccnc3)no2)cc1 (stereo unspecified) | 33 | – | – | – | – | –
CC(C)OC(=O)C(C(=O)C(F)(F)F)c1cc(NS(=O)(=O)c2ccc3ccccc3c2)c2ccccc2c1O (stereo unspecified) | – | 9.1 | · | – | – | –
COc1ccc(/C=N/Nc2nnc(-c3ncc[nH]3)c3ccccc23)cc1 | – | – | · | – | – | –
COc1cc2c(cc1OC)C(c1ccc(-c3ccc(Cl)cc3Cl)o1)=NCC2 | – | – | · | – | – | –
CC(Oc1cc2oc(=O)c3c(c2cc1Cl)CCC3)C(=O)NCc1cccnc1 (stereo unspecified) | – | – | – | – | 11 | –
Cc1ccc(C)c(OCCCC(=O)Nc2ccc(N3CCOCC3)cc2)c1 | · | 6.3 | · | · | – | ·
C[C@H](CO)N1C[C@H](C)[C@@H](CN(C)C(=O)Nc2ccc(F)cc2)Oc2ccc(NC(=O)C3CCCCC3)cc2C1=O | · | · | · | · | · | –
Cc1ccc(CNC(=O)C2CCCN(c3nc4ccccc4o3)C2)cc1 (stereo unspecified) | – | – | – | – | – | –
Cc1ccc(NC(=O)C2CCN(S(=O)(=O)c3cnc[nH]3)CC2)cc1C | – | – | · | – | – | –
COc1cc(/C=N/Nc2ncnc3sc4c(c23)CCC4)ccc1O | – | – | – | – | 10 | –
CCCNC(=O)N1CC2(CN(CC3CCOCC3)C2)c2c([nH]c3cc(OC)ccc23)[C@H]1CO | · | · | – | · | · | ·
CCN(CC)CCCNc1nc2cc(OC)c(OC)cc2c2nc(-c3ccccc3)nn12 | – | – | · | – | – | –
COc1ccc(-c2cnc3n2CCCCC3)cc1 | – | – | – | – | – | –
Cc1nc(Nc2ccc(O)cc2)c2c3c(sc2n1)CCCC3 | – | – | – | – | 8.4 | –
O=C(NCC[C@H]1CC[C@@H](NS(=O)(=O)c2ccccc2)[C@@H](CO)O1)c1ccc2c(c1)OCO2 | · | · | – | · | · | –
COc1ccc(C2c3ccc(O)cc3Oc3ncn(CCN4CCOCC4)c(=N)c32)cc1OC (stereo unspecified) | 54 | – | – | – | – | –
C[C@H]1CN([C@@H](C)CO)C(=O)c2cccc(NC(=O)c3ccc(-c4nccs4)cc3)c2O[C@@H]1CN(C)C | · | · | – | · | · | 21
O=C(O)CN1C(=O)/C(=C/c2ccc(SCc3ccccc3)o2)SC1=S | – | 4.7 | – | – | – | ·
CNC(=O)COc1ncnc2sccc12 | – | – | · | – | – | –
C[C@H](CO)N1C[C@H](C)[C@H](CN(C)Cc2ccccc2)Oc2ccc(NC(=O)Nc3ccc4c(c3)OCO4)cc2CC1=O | · | · | · | · | · | –
CCN(CC)C(=O)CSc1n[nH]c(=O)n1CCc1ccccc1 | – | – | – | – | – | –
